# Screening data: PubChem BioAssay, several laboratories
# NOD2-RIPK2 inh = NOD2-RIPK2 protein interaction inhibition | O43353 | CHO BLA complementation NOD2-RIPK2, CCF4 ratio | inhibition, % at 4.98 µM | hit rate 0.38% among 360,000; in the data active = inhibition above about 21%
# SR-BI HDL uptake = blocks mouse SR-BI lipid uptake from DiI-HDL; Q61009; ldlA[mSR-BI] CHO cells, DiI-HDL uptake fluorescence, 3 h; inhibition, % at 12.5 µM; hit rate 0.96% among 320,000; AID 488896;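 active = mean replicate inhibition of at least 70% and a set share of replicates each scoring 70 or more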
# Target sequence (Q61009 whole entry, looked up): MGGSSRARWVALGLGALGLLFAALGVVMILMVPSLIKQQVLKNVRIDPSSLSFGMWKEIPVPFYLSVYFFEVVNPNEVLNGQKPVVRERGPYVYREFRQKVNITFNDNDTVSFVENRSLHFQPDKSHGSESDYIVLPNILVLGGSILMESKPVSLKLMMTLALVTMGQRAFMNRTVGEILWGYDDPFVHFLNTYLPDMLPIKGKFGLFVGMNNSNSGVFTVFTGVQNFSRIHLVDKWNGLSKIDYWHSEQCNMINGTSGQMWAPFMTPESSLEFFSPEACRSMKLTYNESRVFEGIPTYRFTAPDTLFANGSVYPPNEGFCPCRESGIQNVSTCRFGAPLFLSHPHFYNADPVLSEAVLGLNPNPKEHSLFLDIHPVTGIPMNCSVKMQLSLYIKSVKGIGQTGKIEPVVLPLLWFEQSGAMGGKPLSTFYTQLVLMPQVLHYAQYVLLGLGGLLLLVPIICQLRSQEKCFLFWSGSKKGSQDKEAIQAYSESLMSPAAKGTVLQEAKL
# Lipid droplet = modulators of hepatic lipid droplet formation; AML12 mouse hepatocytes, oleate lipid droplets, BODIPY imaging; inhibition, % at 6.5 µM; hit rate 0.4% among 240,000;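 active = lipid droplet intensity inhibited by at least 50%, with more than 500 cells counted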
#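 Material: mouse AML12 hepatocyte cell line, fixed after treatment; Timing: compound with oleate, overnight; Technique: high-content imaging of BODIPY-stained droplets and DAPI nuclei; Probe or stimulus: oleate, 100 µM final; Dosing: compound at 6.5 µM only.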
# SR-BI uptake up = activators of SR-BI mediated HDL lipid uptake. hit rate 0.096% among 320,000. CHO ldlA[mSR-BI] cells, DiI-HDL uptake fluorescence, 3 h; 100 = double the neutral-control signal. activation, % at 12.5 µM;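 active = mean replicate activation of at least 60% and every replicate at or above 60%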
#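 Assay system: CHO ldlA[mSR-BI] cells, LDL receptor-null, SR-BI overexpressing; medium: Ham's F12 with 0.5% BSA, HEPES 25 mM, pH 7.4; also added: DiI-HDL 10 µg/mL; timing: 3 h uptake period with compound, 37 °C; signal: DiI fluorescence, bottom read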
# TLR4 MyD88 comp = TLR4-MyD88 interaction inhibition in cells; O00206+Q99836; HeLa CL3-4 TLR4/MyD88 BLA complementation, FRET ratio; inhibition, % at 8.4 µM; hit rate 0.18% among 200,000; AID 861; in the data active = inhibition above about 25%
# TLR9-MyD88 block = blocks human TLR9 binding to MyD88. inhibition, % at 4.98 µM. CHO BLA complementation TLR9-MyD88, CCF4 FRET ratio. hit rate 0.21% among 340,000. AID 504734. Q9NR96+Q99836;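 active = inhibition above the mean over all tested compounds plus 3 SD, cut at about 21% in these data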
# NOD2-RIPK2 conf = confirmation of human NOD2-RIPK2 interaction inhibitors; shares compounds with NOD2-RIPK2 inh; CHO cells, NOD2-RIPK2 BLA complementation, CCF4 FRET; inhibition, % at 4.98 µM; hit rate 70% among 1,200; AID 624370;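 active = mean inhibition across replicates above a set limit taken from the earlier primary screen, cut at about 21% in these data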
# BLA counter = counter-screen for NOD2-RIPK2 interaction inhibitors: BLA reporter. AID 624371. shares compounds with NOD2-RIPK2 inh. CHO BLA reporter, CCF4 FRET ratio, counterscreen. hit rate 57% among 1,200. inhibition, % at 4.98 µM;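 active = mean inhibition above the low-control mean inhibition plus three low-control SD, cut at about 11% in these data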
# Numbers stand for hits; . = inactive; / = no result given. Compounds with a hit are over-represented: about 1.6% of the library has one in this group of screens.
SMILES,NOD2-RIPK2 inh,SR-BI HDL uptake,Lipid droplet,SR-BI uptake up,TLR4 MyD88 comp,TLR9-MyD88 block,NOD2-RIPK2 conf,BLA counter
O=C1/C(=C\c2ccccc2)CN(C(=O)CCN2CCCCC2)C/C1=C/c1ccccc1,35.6,.,/,.,/,.,54.5,.
CCN(CC)c1ccc(C(=C2C=CC(=[N+](CC)CC)C=C2)c2ccc(N(CC)CC)cc2)cc1,41,89,/,.,/,.,49,.
CCN(CC)CCC(=O)N1C/C(=C/c2ccccc2)C(=O)/C(=C\c2ccccc2)C1,24.1,.,/,.,/,.,46.9,.
O=C(NCc1ccccc1)C(c1ccc(-c2ccccc2)cc1)n1c(=O)c(-c2cc3ccccc3[nH]2)nc2ccccc21 (stereo unspecified),23,/,/,/,/,/,42,66
O=C(NNC(=O)c1ccccc1O)c1ccc(S(=O)(=O)Nc2ccccc2F)cc1,.,.,/,.,/,.,/,/
COc1ccc(N=C2S/C(=C\c3ccc(Cl)c([N+](=O)[O-])c3)C(=O)N2CCN(C)C)cc1,43.9,.,.,.,/,.,87.7,.
COc1ccc2c3c(cccc13)C(=O)CC2,26.8,.,.,.,/,.,.,.
CN(O)/C=C1\C(=O)Nc2ccccc21,.,.,.,.,.,.,/,/
CCOc1ccccc1NC(=O)c1cc(S(=O)(=O)NCc2ccco2)ccc1F,.,.,.,.,/,.,/,/
Cn1c(CC(=O)Nc2ccc(Cl)cc2)nnc1SCC(=O)N1CCOCC1,.,.,.,.,/,.,/,/
COc1ccc(/C(C)=C2\SC(=S)N(CCC(=O)O)C2=O)cc1,.,.,.,.,.,.,/,/
COc1cc(-c2nc(-c3cccnc3)no2)cc(OC)c1OC,.,.,.,.,.,.,/,/
CC(=O)Nc1cccc(-c2ccnc3c2CC(C)(C(=O)NCc2ccncc2)O3)c1 (stereo unspecified),21,/,/,/,/,/,.,.
CCCNC(=O)c1ccc(COc2cccc3ccccc23)o1,26,.,.,.,/,.,.,.
Nc1nc2ncccn2c1-c1ccc(F)c(F)c1,27.8,/,/,/,/,/,.,19.9
Cc1c(COc2ccc3ccccc3c2)nnn1CC(=O)NS(=O)(=O)c1ccccc1C(F)(F)F,.,/,/,/,/,/,/,/
COCCNc1nc(-c2ccccc2CO)c2sc(-c3ccccc3)cc2n1,.,/,/,/,/,/,/,/
Cc1ccc(NC(=O)c2ccc3c(c2)CCN3S(C)(=O)=O)c(C)c1,.,.,.,.,/,.,/,/
COc1cc(OC)c(C(=O)Nc2ccc3ccccc3c2)cc1OC,.,.,.,.,/,.,/,/
Clc1nc2c(-c3ccccc3)nnn2c2ccccc12,24,/,.,/,/,.,80,62
O=Cc1c(Sc2ccccc2)nc2ccccn2c1=O,.,.,.,.,.,.,/,/
CCOC(=O)Cc1csc(SCC(=O)Nc2oc(C)c3c(C)n[nH]c(=O)c23)n1,.,.,/,.,/,.,/,/
CC1CCCN(S(=O)(=O)c2ccc(C(=O)Nc3nnc(C4CC4)o3)cc2)C1 (stereo unspecified),.,.,.,.,/,.,/,/
O=C(NCc1ccccc1)C(c1ccccc1F)n1c(=O)c(-c2cc3ccccc3[nH]2)nc2ccccc21 (stereo unspecified),53,/,/,/,/,/,48,70
CCC1CCCCN1C(=O)CSc1nnc(-c2c[nH]c3ccccc23)o1 (stereo unspecified),.,.,/,.,.,.,/,/
SMILES,NOD2-RIPK2 inh,SR-BI HDL uptake,Lipid droplet,SR-BI uptake up,TLR4 MyD88 comp,TLR9-MyD88 block,NOD2-RIPK2 conf,BLA counter
COc1ccccc1NC(=O)c1ccc(Br)o1,.,.,.,.,.,.,/,/
COc1cc(/C=N/NC(=O)c2cccc(N3CCCC3=O)c2)ccc1O,.,.,.,.,/,.,/,/
Cc1ccc(C2=NN(CC(=O)NCc3ccccn3)C(=O)CC2)cc1,.,.,.,.,.,.,/,/
COc1cccc(C(=O)NNC(=O)c2ccccc2)c1,.,.,.,.,/,.,/,/
CCCCOC(=O)c1ccc(NC(C)=O)cc1,.,.,/,.,.,.,/,/
CC1CCCC(NC(=O)c2cccc(S(=O)(=O)N3CCN(c4ccccc4)CC3)c2)C1C (stereo unspecified),.,/,/,/,/,.,/,/
O=C(NCCc1ccccc1)C1(S(=O)(=O)c2ccc(Cl)cc2)CC1,.,.,.,.,/,.,/,/
COc1ccc(NC(=O)CN(C)C(=O)Cn2c(=O)oc3ccccc32)cc1,.,.,/,.,/,.,/,/
O=C(N/N=C/c1cn(-c2cccs2)nc1-c1ccccc1)c1ccccc1Br,.,.,.,.,.,.,/,/
O=C(NN=Cc1c(O)ccc2ccccc12)c1ccncc1,27.7,97.4,/,.,/,.,26.8,20.9
O=C(O)CCCCCCCCCCP(=O)(c1ccccc1)c1ccccc1,.,.,.,.,/,.,/,/
CCCCn1c(=O)[nH]c2nc3cc(N)ccc3nc2c1=O,26.2,.,.,.,.,.,31.1,36.8
COc1ccc(N(CC(=O)N2CCN(c3ccccc3)CC2)S(=O)(=O)c2ccccc2)cc1,.,/,/,/,/,.,/,/
CCOC(=O)Nc1ccc2c(c1)N(C(=O)CCN(CC)CC)c1ccccc1S2=O (stereo unspecified),31.4,.,.,.,/,.,.,.
Nc1nc(NC(=O)c2ccccc2)nn1-c1ccccc1,.,.,.,.,.,.,/,/
COc1ccccc1NC(=O)c1cc2c(cc1Cl)N1CCCCCC1=NS2(=O)=O,.,.,/,.,/,.,/,/
O=C(NC1CCCCC1)C(c1ccncc1)n1c(=O)c(-c2cc3ccccc3[nH]2)nc2ccccc21 (stereo unspecified),53.1,/,/,/,/,/,47.6,68.2
CC1(C)Cc2c(sc3nc(-c4cc5ccccc5o4)n(N)c(=O)c23)CO1,23.5,.,.,.,.,.,.,.
O=C(Nc1ccncc1)C1CCN(S(=O)(=O)c2ccc(Cl)cc2)CC1,.,.,/,.,/,.,/,/
COc1ccc(-c2nn(-c3ccccc3)cc2/C=C/C(=O)OCC(=O)Nc2cccc(C#N)c2)cc1,35.7,.,.,.,.,.,.,.
O=C1/C(=C\c2ccc(Cl)c(Cl)c2)CN(C(=O)CCN2CCOCC2)C/C1=C/c1ccc(Cl)c(Cl)c1,39.4,.,/,.,/,.,76.0,.
COc1ccc(Nc2nnc(SC(C(=O)Nc3cc(C)ccc3C)c3ccccc3)s2)cc1 (stereo unspecified),.,.,.,.,.,.,/,/
COc1ccc(C2=NN(c3ccc(C(=O)O)cc3)C(c3ccc(OC)c(OC)c3)C2)cc1 (stereo unspecified),25,/,.,/,/,.,.,31
CCOC(=O)c1sc2nc(-c3ccccc3)ccc2c1N,23,.,.,.,.,.,48,59
Cc1noc2ncnc(Sc3ccccc3Cl)c12,28,.,.,.,.,.,23,.
COc1cccc(CN(C)C(=O)CN2C(=O)NC(c3ccccc3)(c3ccccc3)C2=O)c1,.,.,/,.,/,.,/,/
O=C(O)c1ccc(-c2nc(-c3ccccc3)c(-c3cccs3)[nH]2)cc1,.,/,.,/,/,.,/,/
